This passage reports growth, inhibition in vivo and Activity results from ChEMBL document CHEMBL2390929, “New nitric oxide donating 1,2,4-triazole/oxime hybrids: synthesis, investigation of anti-inflammatory, ulceroginic liability and antiproliferative activities” (Bioorg Med Chem, 2013).

The subject of data set [1] is BT-549. In words: Cytotoxicity against human BT549 cells assessed as cell growth at 10^-5 M after 48 hrs by SRB assay. Particulars: BT-549, 48 h, read-out: Activity. The data set is classed as functional. Summed up: (§1)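 NCI 60-cell-line primary one-dose screen across nine tumour subpanels. Compound added at a single concentration of 10^-5 M and cultures incubated 48 h. Endpoint was sulforhodamine B protein staining read spectrophotometrically, with growth expressed as percent of untreated control cells.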
A general note: The SRB assay estimates cell density from bound dye.

Data set [2] relates to DU-145. Nature of the data set: Cytotoxicity against human DU145 cells assessed as cell growth at 10^-5 M after 48 hrs by SRB assay. The data set is classed as functional. Particulars: DU-145, 48 h, read-out: Activity. Put shortly: as §1
Data set [3] deals with 786-0. Nature of the data set: Cytotoxicity against human 786-0 cells assessed as cell growth at 10^-5 M after 48 hrs by SRB assay. The data set is classed as functional. Particulars: 786-0, 48 h, read-out: Activity. Put shortly:
as §1

Data set [4] relates to SK-OV-3. In words: Cytotoxicity against human SKOV3 cells assessed as cell growth at 10^-5 M after 48 hrs by SRB assay. The data set is classed as functional. Particulars: SK-OV-3, 48 h, read-out: Activity. Summed up:
(§2)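 NCI-60 one-dose screen across nine tumour subpanels. Each agent added once at 10^-5 M, cultures incubated 48 h. Endpoint is sulforhodamine B protein staining read spectrophotometrically. Output is percent growth of treated cells relative to untreated controls.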

Data set [5] has as its system SK-MEL-2. Nature of the data set: Cytotoxicity against human SK-MEL-2 cells assessed as cell growth at 10^-5 M after 48 hrs by SRB assay. The data set is classed as functional. Particulars: SK-MEL-2, 48 h, read-out: Activity. Put shortly:
as §1

Data set [6] deals with NCI-H522. In words: Cytotoxicity against human NCI-H522 cells assessed as cell growth at 10^-5 M after 48 hrs by SRB assay. Format: functional. The settings on record: NCI-H522, 48 h, read-out: Activity. Put shortly:
as §1

Data set [7] has as its system NCI-H23. In words: Cytotoxicity against human NCI-H23 cells assessed as cell growth at 10^-5 M after 48 hrs by SRB assay. The settings on record: NCI-H23, 48 h, read-out: Activity. Format: functional. Summed up:
as §1

Data set [8] concerns SR. In words: Cytotoxicity against human SR cells assessed as cell growth at 10^-5 M after 48 hrs by SRB assay. Format: functional. Particulars: read-out: Activity. Summed up: as §2
In data set [9] the test system is MOLT-4. In words: Cytotoxicity against human MOLT4 cells assessed as cell growth at 10^-5 M after 48 hrs by SRB assay. Format: functional. The settings on record: MOLT-4, 48 h, read-out: Activity. Summed up: as §1
The subject of data set [10] is Rattus norvegicus. In words: Antiinflammatory activity in albino rat assessed as inhibition of carrageenan-induced paw edema at 0.28 mmol/kg, po after 1 hr relative to control. Format: functional. Put shortly: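 Adult male albino rats (120–140 g), four per group, fasted 24 h with water allowed. Test agent suspended in 0.5% w/v aqueous CMC and given orally at 0.28 mmol/kg; controls received CMC alone. After 30 min, 0.1 mL fresh 1% carrageenan in saline was injected subplantar into the right hind paw and saline into the left. Paw thickness was measured by Vernier caliper; % inhibition = [(VR−VL)control − (VR−VL)treated]/(VR−VL)control ×100. Mean ± SEM, one-way ANOVA.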

Data set [11] in a line: Induction of nitric oxide release in phosphate buffer at pH 7.4 at 0.1 mM after 5 hrs by Griess method in presence of 0.5 mM of N-acetylcysteine. Format: physicochemical. The settings on record: pH 7.4, 5 h, 100 µM. Put shortly:
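Compound in DMF diluted to final 10^-4 M in 1:1 50 mM phosphate buffer pH 7.4/MeOH with 5×10^-4 M N-acetylcysteine, 37 °C. Aliquot mixed with Griess reagent, 10 min at room temperature, A546 read. Nitrite quantified against sodium nitrite standards (10–80 nmol/mL); NO expressed as mol/mol. n = 4 reaction mixtures per compound.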
On the technique in general: Griess reagent forms a coloured azo dye with nitrite.

In data set [12] the test system is TK-10. In words: Cytotoxicity against human TK10 cells assessed as cell growth at 10^-5 M after 48 hrs by SRB assay. The data set is classed as functional. Particulars: TK-10, 48 h, read-out: Activity. Put shortly:
as §2

Data set [13] has as its system NCI-H322M. Nature of the data set: Cytotoxicity against human NCI-H322M cells assessed as cell growth at 10^-5 M after 48 hrs by SRB assay. Particulars: read-out: Activity. Format: functional. Put shortly:
as §1

For data set [14], the system named is Rattus norvegicus. In words: Gastrointestinal toxicity in albino rat assessed as histopathological analysis at 0.28 mmol/kg, po using haematoxylin and eosin staining by light microscopic analysis. Format: organism-based. The settings on record: in vivo. Put shortly: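 Adult male albino rats (120–140 g, Minia University), groups of four, fasted 24 h with water allowed. Oral dose 0.28 mmol/kg suspended in 0.5% aqueous CMC; vehicle-only controls. Gastric sections dewaxed, stained with haematoxylin 5–7 min, differentiated in 1% HCl/70% alcohol, counterstained with 1% eosin 10 min. Cleared in xylene, mounted, examined by light microscopy at ×400.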

As a reminder, the inhibition in vivo is the drop in the measured response relative to a control, in per cent.

Regarding `O/N=C(/CSc1nnc(-c2ccccc2)n1-c1ccccc1)c1ccccc1`, the growth at 10 µM in data set [1] is 111%; in data set [2], 99.2%; in [3], 109%; in [4], 103%; in [5], 101%; in [6], 98.5%. Moreover, the growth at 10 µM came to 103% in data set [7], 92.8% in data set [8] and 84.8% in [9]. For the same compound, the inhibition in vivo at 280 µmol/kg in data set [10] was 60%. Besides, the Activity in data set [11] was found to be 0.15 mol/mol.

Consider `COc1ccc(-c2nnc(SC/C(=N/O)c3ccccc3)n2-c2ccccc2)cc1OC`, for which the growth at 10 µM stood at 92.4% in data set [1]; 114% in [2]; 123% in data set [12]; 102% in data set [3]; 103% in data set [4]; 116% in data set [5]. The growth at 10 µM is 88.8% in data set [6]; 98% in data set [7]; 103% in data set [13]; 85.1% in data set [8]; 81.8% in data set [9]. Moreover, the inhibition in vivo at 280 µmol/kg in data set [10] stood at 55%. Further, the Activity in data set [11] worked out at 0.23 mol/mol.

For the compound `COc1ccc(-c2nnc(SC/C(=N/O)c3ccccc3)n2-c2ccccc2)cc1`, the growth at 10 µM was found to be 90.5% in data set [1]; 119% in [2]; 113% in data set [12]; 93.3% in data set [3]; 111% in data set [4]; 106% in [5]. In addition, the growth at 10 µM worked out at 81.6% in data set [6]; 106% in data set [7]; 102% in [13]; 75.9% in data set [8]; 70.3% in data set [9]. Moreover, the inhibition in vivo at 280 µmol/kg in data set [10] was 58%. Also, the Activity in data set [11] is 0.15 mol/mol.

Take `CCn1c(SC/C(=N/O)c2ccccc2)nnc1-c1ccc(OC)c(OC)c1`: the growth at 10 µM in data set [1] was 134%; in [2], 112%; in [12], 106%; in data set [3], 115%; in [4], 96.4%; in [5] it was 105%. Also, the growth at 10 µM worked out at 89.4% in data set [6]; 102% in data set [7]; 99.4% in data set [13]; 95.4% in [8]; 87.4% in [9]. The values for the Activity entry in data set [14] and in [11] were “Non-toxic” and 0.25 mol/mol, respectively. In data set [10], the inhibition in vivo at 280 µmol/kg is 61%.

For the compound `CCn1c(SC/C(=N/O)c2ccccc2)nnc1-c1ccccc1`, the growth at 10 µM was 115% in data set [1]; 107% in [2]; 105% in [3]; 89.7% in data set [4]; 108% in data set [5]; 112% in [6]. For the same compound, the growth at 10 µM in [7] is 103%; in data set [8] it was 94.8%; in [9], 94.8%. For the same compound, in [10], the inhibition in vivo at 280 µmol/kg was 65%. In addition, the Activity in data set [11] was determined as 0.14 mol/mol.

For `C=CCn1c(SC/C(=N\O)c2ccccc2)nnc1-c1ccc(OC)c(OC)c1`, the growth at 10 µM in [1] was found to be 124%; in data set [2], 114%; in [12], 112%; in data set [3], 119%; in data set [4], 110%; in data set [5] it was 100%. Besides, the growth at 10 µM in [6] came out at 89%; in data set [7] it was 91.5%; in [13], 96.6%; in data set [8], 109%; in data set [9] it was 85.3%. Moreover, the inhibition in vivo at 280 µmol/kg in data set [10] is 53%. In [11], the Activity turned out to be 0.24 mol/mol.

Turning to `COc1cc(-c2nnc(SC/C(=N/O)c3ccccc3)n2-c2ccccc2)cc(OC)c1OC`, the growth at 10 µM in [1] turned out to be 85.3%; in data set [2], 123%; in [12], 116%; in data set [3], 94.7%; in data set [4], 110%; in [5], 98.3%. Also, the growth at 10 µM amounted to 82.1% in data set [6]; 92.5% in data set [7]; 104% in data set [13]; 74.8% in [8]; 81.7% in data set [9]. Further, the inhibition in vivo at 280 µmol/kg in data set [10] worked out at 61%. Also, in [11], the Activity worked out at 0.16 mol/mol.
